From article PMC6099358 (Diabetes, Obesity & Metabolism, 2018)
Like-named read-outs stand apart in the source and are kept apart here.

Experiments:
participants with T1DM = conditions: vs placebo 0, cited from earlier work
[1] = test system: Japanese participants with T1DM; experiment: Adverse events and hypoglycaemic episodes during 4-week double-blind treatment; assay type: in vivo, human; conditions: 4 weeks
How it was run: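 In a double-blind, 4-week study, participants took test compound 2.5, 10 or 25 mg or placebo orally once daily. Adverse events were coded in MedDRA 19.1. Hypoglycaemic events were based on scheduled blood glucose tests and/or CGM. Special-interest events included genital and urinary infections and volume depletion. Severe hypoglycaemia and DKA were adjudicated externally. Results were summarised descriptively in all treated participants.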

[2] = test system: Japanese participants with T1DM; experiment: Ketogenesis markers; assay type: in vivo, human; conditions: after 4 weeks of treatment
How it was run: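 Serum β-hydroxybutyrate was sampled on Days −1, 1, 7 and 8 and measured by a contract laboratory. The change from baseline in AUC0–24h was calculated on Day 7. Day-28 levels were measured among the laboratory safety parameters and summarised descriptively.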

[3] = test system: Japanese participants with T1DM; experiment: 24-hour urinary glucose excretion; assay type: in vivo, human; conditions: for placebo-corrected adjusted mean (95% CI) change from baseline in 24-hour UGE: Day 7
How it was run: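 Japanese adults with T1DM on multiple daily insulin injections, after a 2-week placebo run-in, were randomized 1:1:1:1 to oral test compound 2.5, 10 or 25 mg or placebo once each morning for 4 weeks. All urine was collected over 24 h at baseline and Days 1, 7 and 28. Day-7 change was analysed by ANCOVA (baseline covariate) with LOCF.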

[4] = Pharmacokinetics of empagliflozin in plasma; assay type: in vivo, human
How it was run: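 Blood and urine were sampled on Days 1 and 28 of 4-week once-daily oral dosing (2.5, 10, 25 mg). Concentrations were measured by validated LC-MS/MS. Steady state was judged from troughs on Days 2, 7, 14, 21, 27, 28 and 29. Cmax, AUC and t1/2,ss were derived non-compartmentally. Timepoint statistics required ≥2/3 of values within the validated range.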

[5] = test system: Japanese participants with T2DM; conditions: 10 mg, Day 28, Japanese T2DM; cited from earlier work
[6] = test system: Japanese participants with T1DM; experiment: HbA1c and fasting plasma glucose; assay type: in vivo, human; conditions: Day 28
How it was run: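 During 4 weeks of once-daily oral test compound or placebo, blood was drawn for HbA1c on Days 1 and 28. FPG was sampled on Days −1, 1, 2, 7, 8, 14, 21, 28 and 29. Samples were assayed at a central laboratory. Changes from baseline were analysed by ANCOVA (treatment fixed, baseline covariate).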

[7] = test system: participants with T2DM with established cardiovascular disease; conditions: cited from earlier work
[8] = test system: Japanese participants with T1DM; experiment: Weekly recorded insulin dose; assay type: in vivo, human; conditions: for recorded insulin dose adjusted mean difference vs placebo (95% CI): Week 4; for % of adjusted mean change from baseline in recorded insulin dose (reduction from baseline): within Week 4
How it was run: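 Participants recorded basal and bolus insulin doses in a diary. Weekly totals were compiled during 4 weeks of once-daily oral test compound or placebo. At randomization, HbA1c 7.5–<8% prompted a 10% cut in daily insulin; otherwise dosing was at investigator discretion. Changes were analysed by ANCOVA with baseline covariate.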

Body weight = assay type: in vivo, human; conditions: Day 28
How it was run: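 T1DM participants on multiple daily insulin injections took oral test compound or placebo once daily for 4 weeks. Body weight was measured on Day 28. Change from baseline was analysed by ANCOVA, with treatment as a fixed effect and baseline as a linear covariate.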

[9] = test system: Japanese participants with T1DM; experiment: Laboratory safety parameters; assay type: in vivo, human; conditions: empagliflozin groups, Day 28
How it was run: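 Blood and urine were collected on Days 1, 7 and 28 of once-daily oral dosing with test compound or placebo. They were measured centrally and summarised descriptively in the treated set.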

[10] = test system: Japanese participants with T1DM; experiment: Continuous glucose monitoring; assay type: in vivo, human; conditions: within Week 4, CGM
How it was run: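 A blinded professional CGM device was worn from Day −6 to Day 28 during once-daily oral test compound or placebo. Glucose exposure was taken as mean daily glucose AUC. Variability was taken as glucose interquartile range, plus % time at ≤70, >70 to ≤180 and >180 mg/dL. Week-4 changes from baseline are adjusted means.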

Cc1ccc([C@@H]2O[C@H](CO)[C@@H](O)[C@H](O)[C@H]2O)cc1Cc1ccc(-c2ccc(F)cc2)s1 [canagliflozin]
DKA (participants with T1DM; 100 mg): 5 [4.3%] participants [%]
DKA (participants with T1DM; 300 mg): 7 [6.0%] participants [%]

OC[C@H]1O[C@@H](c2ccc(Cl)c(Cc3ccc(O[C@H]4CCOC4)cc3)c2)[C@H](O)[C@@H](O)[C@@H]1O [empagliflozin]
Asymptomatic hypoglycaemia with PG ≤70 mg/dL, rate ([1]; 2.5 mg): 5.1 episodes per 30 days per participant
Asymptomatic hypoglycaemia with PG ≤70 mg/dL, total number of episodes ([1]; 2.5 mg): 62 episodes
Death ([1]; 2.5 mg): 0 (0) % (n) of participants
Decreased renal function ([1]; 2.5 mg): 0 (0) % (n) of participants
Events consistent with UTI ([1]; 2.5 mg): 0 (0) % (n) of participants
Events consistent with genital infection ([1]; 2.5 mg): 7.7 (1) % (n) of participants
Events consistent with volume depletion ([1]; 2.5 mg): 0 (0) % (n) of participants
Hepatic injury ([1]; 2.5 mg): 0 (0) % (n) of participants
Hypoglycaemia (AE) ([1]; 2.5 mg): 92.3 (12) % (n) of participants
Hypoglycaemia requiring assistance, rate ([1]; 2.5 mg): 0 (0) episodes per 30 days per participant
Hypoglycaemia requiring assistance, total number of episodes ([1]; 2.5 mg): 0 (0) episodes
Ketoacidosis ([1]; 2.5 mg): 0 (0) % (n) of participants
Symptomatic hypoglycaemia with PG <54 mg/dL, rate ([1]; 2.5 mg): 1.5 episodes per 30 days per participant
Symptomatic hypoglycaemia with PG <54 mg/dL, total number of episodes ([1]; 2.5 mg): 18 episodes
Symptomatic hypoglycaemia with PG ≥54 and ≤70 mg/dL, rate ([1]; 2.5 mg): 1.8 episodes per 30 days per participant
Symptomatic hypoglycaemia with PG ≥54 and ≤70 mg/dL, total number of episodes ([1]; 2.5 mg): 22 episodes
participants with genital infection (vulvovaginal candidiasis of mild intensity) ([1]; 2.5 mg): 1 participants
≥1 AE ([1]; 2.5 mg): 92.3 (12) % (n) of participants
≥1 AE leading to discontinuation ([1]; 2.5 mg): 0 (0) % (n) of participants
≥1 Drug-related AE ([1]; 2.5 mg): 84.6 (11) % (n) of participants
≥1 Serious AE ([1]; 2.5 mg): 0 (0) % (n) of participants
≥1 Severe AE ([1]; 2.5 mg): 0 (0) % (n) of participants
Asymptomatic hypoglycaemia with PG ≤70 mg/dL, rate ([1]; 10 mg): 6.7 episodes per 30 days per participant
Asymptomatic hypoglycaemia with PG ≤70 mg/dL, total number of episodes ([1]; 10 mg): 78 episodes
Death ([1]; 10 mg): 0 (0) % (n) of participants
Decreased renal function ([1]; 10 mg): 0 (0) % (n) of participants
Events consistent with UTI ([1]; 10 mg): 0 (0) % (n) of participants
Events consistent with genital infection ([1]; 10 mg): 0 (0) % (n) of participants
Events consistent with volume depletion ([1]; 10 mg): 0 (0) % (n) of participants
Hepatic injury ([1]; 10 mg): 0 (0) % (n) of participants
Hypoglycaemia (AE) ([1]; 10 mg): 100 (12) % (n) of participants
Hypoglycaemia requiring assistance, rate ([1]; 10 mg): 0 (0) episodes per 30 days per participant
Hypoglycaemia requiring assistance, total number of episodes ([1]; 10 mg): 0 (0) episodes
Ketoacidosis ([1]; 10 mg): 0 (0) % (n) of participants
Symptomatic hypoglycaemia with PG <54 mg/dL, rate ([1]; 10 mg): 2.7 episodes per 30 days per participant
Symptomatic hypoglycaemia with PG <54 mg/dL, total number of episodes ([1]; 10 mg): 31 episodes
Symptomatic hypoglycaemia with PG ≥54 and ≤70 mg/dL, rate ([1]; 10 mg): 3.9 episodes per 30 days per participant
Symptomatic hypoglycaemia with PG ≥54 and ≤70 mg/dL, total number of episodes ([1]; 10 mg): 45 episodes
≥1 AE ([1]; 10 mg): 100 (12) % (n) of participants
≥1 AE leading to discontinuation ([1]; 10 mg): 0 (0) % (n) of participants
≥1 Drug-related AE ([1]; 10 mg): 100 (12) % (n) of participants
≥1 Serious AE ([1]; 10 mg): 0 (0) % (n) of participants
≥1 Severe AE ([1]; 10 mg): 0 (0) % (n) of participants
Asymptomatic hypoglycaemia with PG ≤70 mg/dL, total number of episodes ([1]; 25 mg): 140 episodes
Death ([1]; 25 mg): 0 (0) % (n) of participants
Decreased renal function ([1]; 25 mg): 0 (0) % (n) of participants
Events consistent with UTI ([1]; 25 mg): 0 (0) % (n) of participants
Events consistent with genital infection ([1]; 25 mg): 8.3 (1) % (n) of participants
Events consistent with volume depletion ([1]; 25 mg): 0 (0) % (n) of participants
Hepatic injury ([1]; 25 mg): 0 (0) % (n) of participants
Hypoglycaemia (AE) ([1]; 25 mg): 100 (12) % (n) of participants
Hypoglycaemia requiring assistance, rate ([1]; 25 mg): 0 (0) episodes per 30 days per participant
Hypoglycaemia requiring assistance, total number of episodes ([1]; 25 mg): 0 (0) episodes
Ketoacidosis ([1]; 25 mg): 0 (0) % (n) of participants
Symptomatic hypoglycaemia with PG <54 mg/dL, rate ([1]; 25 mg): 1.8 episodes per 30 days per participant
Symptomatic hypoglycaemia with PG <54 mg/dL, total number of episodes ([1]; 25 mg): 21 episodes
Symptomatic hypoglycaemia with PG ≥54 and ≤70 mg/dL, rate ([1]; 25 mg): 1.0 episodes per 30 days per participant
Symptomatic hypoglycaemia with PG ≥54 and ≤70 mg/dL, total number of episodes ([1]; 25 mg): 12 episodes
participants with genital infection (vulvovaginal candidiasis of mild intensity) ([1]; 25 mg): 1 participants
≥1 AE ([1]; 25 mg): 100 (12) % (n) of participants
≥1 AE leading to discontinuation ([1]; 25 mg): 0 (0) % (n) of participants
≥1 Drug-related AE ([1]; 25 mg): 91.7 (11) % (n) of participants
≥1 Serious AE ([1]; 25 mg): 0 (0) % (n) of participants
≥1 Severe AE ([1]; 25 mg): 0 (0) % (n) of participants
DKA events (investigator-reported or adjudicated) ([1]; all doses): No events meeting the criteria for DKA were reported
tolerability ([1]; all three doses (2.5, 10, 25 mg)): generally well tolerated
highest individual serum BHB level [2]: approximately 0.8 mmol/L
mean serum BHB levels ([2]; all doses): < 0.5 mmol/L
placebo-corrected adjusted mean (95% CI) change from baseline in 24-hour UGE ([3]; 2.5 mg once daily): 65.10 [43.29, 86.90] g/24 h
adjusted effect on UGE ([3]; 2.5 mg, Day 28, Japanese T1DM): 91.0 g/24 h
placebo-corrected adjusted mean (95% CI) change from baseline in 24-hour UGE ([3]; 10 mg once daily): 81.19 [58.80, 103.58] g/24 h
placebo-corrected adjusted mean (95% CI) change from baseline in 24-hour UGE ([3]; 25 mg once daily): 98.11 [75.91, 120.31] g/24 h
exposure (AUC and Cmax) versus dose ([4]; after a single dose and at steady state): increased proportionally with dose
Tmax ([4]; human, plasma, po): ~1.5 h
time to steady state ([4]; once daily oral dosing, trough concentrations): ≤ 7 days
time to peak plasma level after dosing ([4]; single and multiple oral doses, 2.5-25 mg): 1.5 h
adjusted effect on UGE [5]: 80.9 g/24 h
FPG adjusted mean difference vs placebo (95% CI) ([6]; 2.5 mg): -14.27 mg/dL
HbA1c adjusted mean difference vs placebo (95% CI) ([6]; 2.5 mg): −0.20%
FPG adjusted mean difference vs placebo (95% CI) ([6]; 10 mg): -43.63 mg/dL
HbA1c adjusted mean difference vs placebo (95% CI) ([6]; 10 mg): −0.35%
FPG adjusted mean difference vs placebo (95% CI) ([6]; 25 mg): -59.57 mg/dL
HbA1c adjusted mean difference vs placebo (95% CI) ([6]; 25 mg): −0.20%
reduction of incident or worsening nephropathy [7]: 39%
reduction of risk of cardiovascular death [7]: 38%
recorded insulin dose adjusted mean difference vs placebo (95% CI) ([8]; 2.5 mg): −0.08 U/kg
% of adjusted mean change from baseline in recorded insulin dose (reduction from baseline) ([8]; 2.5 mg): −20.5%
recorded insulin dose adjusted mean difference vs placebo (95% CI) ([8]; 10 mg): −0.10 U/kg
% of adjusted mean change from baseline in recorded insulin dose (reduction from baseline) ([8]; 10 mg): −23.3%
recorded insulin dose adjusted mean difference vs placebo (95% CI) ([8]; 25 mg): −0.09 U/kg
% of adjusted mean change from baseline in recorded insulin dose (reduction from baseline) ([8]; 25 mg): −24.2%
body weight adjusted mean difference vs placebo (95% CI) (Body weight; 2.5 mg): -1.37 kg
body weight adjusted mean difference vs placebo (95% CI) (Body weight; 10 mg): -1.47 kg
body weight adjusted mean difference vs placebo (95% CI) (Body weight; 25 mg): -1.70 kg
changes from baseline in laboratory safety parameters (overall) [9]: no significant changes from baseline
IQR of glucose adjusted mean difference vs placebo (95% CI) ([10]; 2.5 mg): -23.08 mg/dL
MDAUC of glucose adjusted mean difference vs placebo (95% CI) ([10]; 2.5 mg): -558 mg·h/dL
IQR of glucose adjusted mean difference vs placebo (95% CI) ([10]; 10 mg): -13.08 mg/dL
MDAUC of glucose adjusted mean difference vs placebo (95% CI) ([10]; 10 mg): -338 mg·h/dL
IQR of glucose adjusted mean difference vs placebo (95% CI) ([10]; 25 mg): -22.09 mg/dL
MDAUC of glucose adjusted mean difference vs placebo (95% CI) ([10]; 25 mg): -514 mg·h/dL
